The text below walks through data of ChEMBL document CHEMBL4346737, “Synthesis and evaluation of tetrahydropyrazolopyridine inhibitors of anion exchange protein SLC26A4 (pendrin)” (Bioorg Med Chem Lett, 2019).

One assay concerns the target T1, Pendrin (Homo sapiens, UniProt O43511).
T1 sequence (O43511 whole entry): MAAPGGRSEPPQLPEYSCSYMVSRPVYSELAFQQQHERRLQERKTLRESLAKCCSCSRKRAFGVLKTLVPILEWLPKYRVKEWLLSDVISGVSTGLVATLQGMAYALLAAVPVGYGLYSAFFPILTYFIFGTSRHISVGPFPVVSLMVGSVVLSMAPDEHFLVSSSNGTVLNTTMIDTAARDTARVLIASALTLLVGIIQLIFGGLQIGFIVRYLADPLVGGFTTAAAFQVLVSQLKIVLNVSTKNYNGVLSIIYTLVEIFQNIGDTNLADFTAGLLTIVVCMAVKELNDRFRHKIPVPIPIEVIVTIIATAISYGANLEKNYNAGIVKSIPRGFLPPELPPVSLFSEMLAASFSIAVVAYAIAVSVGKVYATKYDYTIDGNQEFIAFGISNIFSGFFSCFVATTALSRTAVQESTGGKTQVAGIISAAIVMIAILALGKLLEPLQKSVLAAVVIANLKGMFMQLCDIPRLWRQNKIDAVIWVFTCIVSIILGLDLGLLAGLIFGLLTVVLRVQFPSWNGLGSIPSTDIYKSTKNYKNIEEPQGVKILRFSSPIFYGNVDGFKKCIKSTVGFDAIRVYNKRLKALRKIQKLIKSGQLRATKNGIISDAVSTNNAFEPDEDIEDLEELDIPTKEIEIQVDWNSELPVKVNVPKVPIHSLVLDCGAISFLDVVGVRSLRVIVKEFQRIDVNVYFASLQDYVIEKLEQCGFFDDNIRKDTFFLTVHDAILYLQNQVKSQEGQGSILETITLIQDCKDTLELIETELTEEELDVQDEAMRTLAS
Nature of the assay: Inhibition of human PDS stably expressed in FRT cells coexpressing EYFP-H148Q/I152L/F46L assessed as reduction in I-/Cl- exchange incubated for 10 mins by fluorescence based assay. The format is cell-based.
Regarding `Cn1nc(COc2cccc(F)c2)c2c1CCN(C(=O)Nc1ccc(Cl)cc1)C2`, the concentration for half-maximal inhibition (IC50) turned out to be 7 µM.

A further assay addresses T2, Pendrin (Mus musculus, UniProt Q9R155).
T2 sequence (Q9R155 whole entry): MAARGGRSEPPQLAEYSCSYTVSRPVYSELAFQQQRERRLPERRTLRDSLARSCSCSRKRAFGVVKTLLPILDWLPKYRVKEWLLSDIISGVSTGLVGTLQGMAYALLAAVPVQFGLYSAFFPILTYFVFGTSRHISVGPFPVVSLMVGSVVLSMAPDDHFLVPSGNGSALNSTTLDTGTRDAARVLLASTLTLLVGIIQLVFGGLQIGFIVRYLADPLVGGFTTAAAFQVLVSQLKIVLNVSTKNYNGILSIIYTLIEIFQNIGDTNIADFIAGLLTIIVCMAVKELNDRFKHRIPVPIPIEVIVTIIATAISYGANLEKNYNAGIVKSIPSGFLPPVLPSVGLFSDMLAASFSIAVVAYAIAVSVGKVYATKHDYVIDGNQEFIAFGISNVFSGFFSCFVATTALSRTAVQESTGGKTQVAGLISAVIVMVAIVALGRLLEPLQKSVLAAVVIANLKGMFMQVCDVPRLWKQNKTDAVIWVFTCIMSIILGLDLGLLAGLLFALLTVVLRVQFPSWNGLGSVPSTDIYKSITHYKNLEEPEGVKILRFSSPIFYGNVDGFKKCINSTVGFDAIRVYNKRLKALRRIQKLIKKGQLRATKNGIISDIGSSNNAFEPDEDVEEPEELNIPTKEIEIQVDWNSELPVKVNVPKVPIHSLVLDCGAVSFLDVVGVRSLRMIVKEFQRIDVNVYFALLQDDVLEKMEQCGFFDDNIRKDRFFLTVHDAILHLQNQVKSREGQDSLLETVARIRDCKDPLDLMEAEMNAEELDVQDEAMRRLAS
Nature of the assay: Inhibition of mouse PDS stably expressed in FRT cells coexpressing EYFP-H148Q/I152L/F46L assessed as reduction in I-/Cl- exchange incubated for 10 mins by fluorescence based assay. The format is cell-based. Summed up:
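Fischer rat thyroid cells stably co-expressing murine pendrin and the halide-sensing YFP variant were used for Cl–/I– exchange. An I–-containing solution was added to the cells, and exchange was followed as the rate of fluorescence decrease. Inhibition was read as a slower decline in fluorescence.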
Turning to `Cn1nc(COc2cc(F)cc(F)c2)c2c1CCN(C(=S)Nc1ccc(Cl)cc1)C2`, the IC50 was greater than 10 µM.

Take `CCN(CC)S(=O)(=O)N1CCc2c(c(COc3cc(F)cc(F)c3)nn2C)C1`: the half-maximal inhibitory concentration (IC50) is greater than 10 µM.

As for `CC(C)NC(=O)N1CCc2c(c(COc3cc(F)cc(F)c3)nn2C)C1`, the IC50 was greater than 10 µM.

With `Cn1nc(COc2cc(F)cc(F)c2)c2c1CCN(C(=O)Nc1ccc(Br)cc1)C2`, the half-maximal inhibitory concentration (IC50) was determined as 3.3 µM.

Consider `Cn1nc(COc2cc(F)cc(F)c2)c2c1CCN(C(=S)NC1CCCCC1)C2`, for which the half-inhibitory concentration (IC50) is greater than 10 µM.

`Cn1nc(COc2ccc(F)c(F)c2)c2c1CCN(C(=O)Nc1ccc(Cl)cc1)C2`: the IC50 stood at 4.6 µM.

As to `Cn1nc(COc2cc(F)cc(F)c2)c2c1CCN(S(=O)(=O)c1ccc(Cl)cc1)C2`, the IC50 is greater than 10 µM.

On to `Cn1nc(COc2cc(F)cc(F)c2)c2c1CCN(S(=O)(=O)c1ccc(C(F)(F)F)cc1)C2`, for which the IC50 was greater than 10 µM.

As to `Cn1nc(COc2cc(F)c(F)c(F)c2)c2c1CCN(C(=O)Nc1ccc(Cl)cc1)C2`, the 50% inhibitory concentration (IC50) was determined as 3.3 µM.

With `Cn1nc(COc2cc(F)cc(F)c2)c2c1CCN(C(=O)Nc1ccc(Cl)cc1)C2`, the IC50 was found to be 3.1 µM.

Turning to `Cn1nc(C(=O)O)c2c1CCN(C(=O)Nc1ccc(Cl)cc1)C2`, the IC50 was greater than 10 µM.

With `CCOC(=O)c1nn(C)c2c1CN(C(=O)Nc1ccc(Cl)cc1)CC2`, the IC50 was greater than 10 µM.

Take `Cn1nc(COc2cc(F)cc(F)c2)c2c1CCN(S(C)(=O)=O)C2`: the half-inhibitory concentration (IC50) was greater than 10 µM.

As to `Cn1nc(COc2cc(F)cc(F)c2)c2c1CCN(C(=O)NC(=O)c1ccccc1)C2`, the half-maximal inhibitory concentration (IC50) was greater than 10 µM.

`Cn1nc(COc2cc(F)cc(F)c2)c2c1CCN(C(=O)NC1CCCCC1)C2`: the IC50 is greater than 10 µM.

With `CN(C)c1ccc(NC(=S)N2CCc3c(c(COc4cc(F)cc(F)c4)nn3C)C2)cc1`, the IC50 is greater than 10 µM.

As usually defined, the IC50 is the concentration needed to halve the response being measured.
